HIF activator – HIF pathway transcriptional activation; activation, % at 7.5 µM (by protocol); 300,000 tested, 0.32% active; AID 1910; U2OS HRE-luciferase reporter, luminescence; normalized: DMSO 0%, desferrioxamine 100%;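 active = mean activation of at least 10% of the iron chelator positive control signal, with at least half of replicates also reaching 10%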
DNA FID counter-1 – counter-screen for HCV NS3 helicase inhibitors: DNA intercalator displacement; DNA fluorescent intercalator displacement, fluorescence; 290,000 tested, 0.17% active; AID 1845; inhibition, % at 7.9 µM;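 note: 0% = vehicle and 100% = reference compound; higher means more ethidium bromide displaced from hairpin DNA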
PP5 primary – PP5 (human) phosphatase inhibition; P53041; purified PP5c, OMFP substrate fluorescence; inhibition, % at 6.7 µM; 320,000 tested, 0.18% active;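 active = inhibition above the campaign's mean inhibition across all tested compounds plus 3 SD, cut at about 9.5% in these data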;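 note: 0% = DMSO only and 100% = 100 µM cantharidin control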
Target sequence (P53041 whole entry, looked up): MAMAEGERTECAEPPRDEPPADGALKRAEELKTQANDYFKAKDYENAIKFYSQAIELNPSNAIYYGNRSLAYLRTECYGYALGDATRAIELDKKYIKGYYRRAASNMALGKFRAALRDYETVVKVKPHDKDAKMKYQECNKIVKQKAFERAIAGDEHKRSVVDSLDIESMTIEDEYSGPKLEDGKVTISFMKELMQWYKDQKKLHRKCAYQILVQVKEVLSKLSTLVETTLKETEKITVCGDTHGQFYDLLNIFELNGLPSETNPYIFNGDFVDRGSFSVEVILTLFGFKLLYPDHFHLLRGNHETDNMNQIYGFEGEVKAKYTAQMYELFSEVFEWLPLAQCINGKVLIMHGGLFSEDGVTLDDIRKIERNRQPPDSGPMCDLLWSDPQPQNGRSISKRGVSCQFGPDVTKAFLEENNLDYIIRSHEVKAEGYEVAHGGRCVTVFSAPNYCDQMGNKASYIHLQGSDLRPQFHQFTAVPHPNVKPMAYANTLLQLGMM
HCV NS3 hel inh – inhibitors of Hepatitis C virus NS3 helicase; NS3 helicase DNA unwinding, Cy5 molecular beacon fluorescence; inhibition, % at 10.9 µM; 290,000 tested, 0.56% active; AID 1800;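 active = inhibition above the mean of all tested compounds plus 3 SD, set per campaign, cut at about 35% in these data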;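 note: 0% = DMSO wells and 100% = thioflavine S control wells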
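Measured by: Cy5 fluorescence, 0 and 60 min reads / Assay system: NS3 helicase fragment of HCV / Control set: low DMSO, high thioflavine S at 110 µM / Times: 1 h reaction at 25 °C, ATP-initiated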
PP1 counter – PP1-alpha (human) inhibition in PP5 counter-screen; P62136; purified PP1alpha, OMFP fluorescence; inhibition, % at 6.7 µM; 320,000 tested, 0.9% active;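 active = inhibition above the mean inhibition of all tested compounds plus 3 SD, computed separately for each screening campaign, cut at about 15% in these data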
NS3 hel confirm – HCV NS3 helicase inhibition, confirmation assay | shares compounds with HCV NS3 hel inh | NS3 helicase DNA unwinding, Cy5 molecular beacon fluorescence | inhibition, % at 10.9 µM | 1,600 tested, 31% active;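 active = inhibition above the mean of all tested compounds plus 3 SD, cutoff set per campaign, cut at about 36% in these data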
DNA FID counter-2 – counter-screen for HCV NS3 helicase inhibitors: DNA intercalator displacement. shares compounds with HCV NS3 hel inh. DNA fluorescent intercalator displacement, fluorescence. inhibition, % at 7.9 µM. 1,600 tested, 4% active. AID 1945;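 note: 0% = vehicle and 100% = reference compound; higher means more displacement of ethidium bromide from the DNA hairpin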
FID counter DR – counter-screen for HCV NS3 helicase inhibitors: DNA intercalator displacement dose response; shares compounds with HCV NS3 hel inh; fluorescent intercalator displacement from DNA, fluorescence; IC50, µM; 120 tested, under 10 active; AID 2172; call rule not given here
The depositor's hits bear a star; / = not tested or not shown. Most compounds without a hit are left out; they make up all but 1.9% or so of the library. Cut-off read from the data, not from the text of the source, unless noted: active = inhibition above about 37%; inactive = the rest.

SMILES	HIF activator	DNA FID counter-1	PP5 primary	HCV NS3 hel inh	PP1 counter	NS3 hel confirm	DNA FID counter-2	others
COc1cc(C2C(C(=O)c3ccc(C)o3)=C(O)C(=O)N2c2cc(C)on2)cc(Br)c1O (stereo not given)	0	-11	0	19	5	/	/
COc1cccc(OCCOc2ccc(/C=C3/SC(=S)NC3=O)cc2)c1	-2	-3	2	48*	-3	54*	13
O=C(N/N=C/C=C/c1ccccc1)NC1CCCCC1	1	-26	4	-5	9	/	/
CCOC(=O)C1(C)C=C(Nc2ccc(O)cc2)C(=O)N1c1ccc(O)cc1 (stereo not given)	0	-28	8	38*	1	-10	14
C/C=C/C(O)c1ccc2ccccc2c1 (stereo not given)	0	-11	3	41*	-5	0	4
CC[C@@H](C)[C@H](NC(=O)Cc1c(C)c2c(cc(C)c3c(C)c(C)oc32)oc1=O)C(=O)O	-31	-32	/	37*	/	10	-24
O=C1/C(=C\c2ccco2)SC(=S)N1C1CCS(=O)(=O)C1 (stereo not given)	0	-9	2	38*	-5	-10	-2
Cc1cccc(N2C(S)=C(C#N)C(=O)NC2c2ccco2)c1 (stereo not given)	0	-6	1	8	-4	/	/
O=C(/C=C/c1ccccc1Cl)c1ccccc(=O)c1O	2	-18	7	44*	13	78*	33	FID counter DR=>79
CCOC(=O)c1cc(C)sc1NC(=O)CSC1=NCCS1	0	-22	-1	-5	-1	/	/
NC1=C(c2ccccc2)C(=O)NC1=O	-12	-8	1	37*	-5	-11	20
CC(/C=N/n1c(-c2cc(C)[nH]n2)n[nH]c1=S)=C\c1ccco1	0	-19	1	45*	0	-16	-5
Cc1ccc2c(c1C)NC(C(=O)O)C1CC=CC21 (stereo not given)	0	/	2	/	9	/	/
O=C1/C(=C/c2ccco2)SC(=S)N1C1CCS(=O)(=O)C1 (stereo not given)	-4	-18	4	38*	8	-26	0
Cc1nc(SCC(=O)Nn2c(-c3ccccc3)nc3ccccc3c2=O)n[nH]1	0	-11	0	47*	-1	-16	2
CCOc1ccc(/C=C2\SC(=S)NC2=O)cc1OC	1	-13	-1	35	-3	/	/
CC(C)(C)OC(=O)N1CCC(CNC(=O)c2ccc(F)cc2F)CC1	0	-34	0	41*	-4	-5	-6
N#CC1=C(N)Oc2ccc3ccc(O)cc3c2C1c1ccsc1 (stereo not given)	0	-45	/	53*	/	-11	-57
Cc1ccc(SC(CC(=O)c2ccc(F)cc2)C(=O)O)cc1 (stereo not given)	1	-14	1	43*	0	-23	1
CCN(CC)S(=O)(=O)c1ccc(C(=O)NCCOC(=O)c2ccc(F)cc2F)cc1	1	-38	1	-6	1	/	/
C/C=C(\C)C(=O)Nc1cccc(C2=NOC3(C2)C[C@@H](C(N)=O)N(C(=O)c2ccccc2C(=O)c2ccccc2)C3)c1 (stereo not given in full)	0	/	-1	/	-3	/	/
CCCc1cc(=O)oc2cc(OCC(=O)NC(Cc3c[nH]c4ccc(O)cc34)C(=O)O)c(Cl)cc12 (stereo not given)	0	-13	1	53*	3	-19	-12
COc1cccc(C2C(C#N)=C(N)OC3=C2C(=O)CC(c2ccco2)C3)c1OCc1ccc(F)cc1 (stereo not given)	0	-26	5	39*	10	64*	-3	FID counter DR=>79
O=C(N/N=C/c1cc(Cl)cc([N+](=O)[O-])c1O)c1ccc2c(c1)OCO2	2	-4	-6	52*	8	-8	7
O=C(COC(=O)Cc1ccccc1F)Nc1cc(S(=O)(=O)N2CCOCC2)ccc1N1CCCC1	0	-21	-3	-6	-2	/	/
SMILES	HIF activator	DNA FID counter-1	PP5 primary	HCV NS3 hel inh	PP1 counter	NS3 hel confirm	DNA FID counter-2	others
NC(=O)c1sc2nc3c(c(-c4ccco4)c2c1N)CCC3	/	-12	2	58*	0	-27	8
COc1ccc(/C=C/C(=O)OCC(=O)Nc2ccc3[nH]c(=O)[nH]c3c2)cc1OC	-1	/	2	/	4	/	/
O=C(COc1cccc2cccnc12)Nc1nccs1	-1	-6	3	3	1	/	/
CCc1ccc(/C=C/C(=O)C2C(=O)c3ccccc3C2=O)cc1	0	-20	0	38*	1	5	5
Oc1ccc(/C=N/N=C(c2ccccc2)c2ccccc2)c(O)c1O	/	-23	6	52*	3	-22	21
O=C(CC1SC(=O)N(c2ccccc2)C1=O)Nc1ccccc1 (stereo not given)	3	-17	0	38*	2	-22	12
Cc1ccc(S(=O)(=O)N2CCN(C)CC2)cc1C	0	-1	0	0	-3	/	/
CCOC(=O)c1c(-c2ccc(C)cc2)csc1NC(=O)C1CC=CCC1C(=O)O (stereo not given)	0	-7	2	43*	0	74*	-16
COc1ccc(N(CC(=O)NCCC2=CCCCC2)S(=O)(=O)c2c(C)[nH]c(=O)[nH]c2=O)cc1	-1	-50	-1	37*	-1	-20	-32
CC(O)CNC12CC3CC(CC(C3)C1)C2 (stereo not given)	0	-2	-1	9	-6	/	/
N#CCc1nnc2n1-c1ccccc1CCC2	0	-2	1	-4	-5	/	/
CCCCCCCCCCCCN1C/C(=C\C(=O)OCC)c2ccccc2S1(=O)=O	0	-28	1	80*	-2	10	-22
C=CCN(CC=C)C(=O)C1CCN(S(=O)(=O)c2ccc(N3CCCC3=O)cc2)CC1	0	-33	0	-12	-1	/	/
O=C(c1cncc(Br)c1)N1CCN(S(=O)(=O)c2ccc(Cl)cc2)CC1	0	-31	2	1	7	/	/
Nc1c(C(=O)Nc2ccccc2F)sc2nc(-c3ccco3)ccc12	2	-16	3	59*	7	74*	6	FID counter DR=>79
O=C1/C(=C/c2cccs2)CCC/C1=C\c1cccs1	3	-20	1	72*	4	-3	1
CCOC(=O)C1=C(CSc2nc(CC)c(C)cc2C#N)OC(N)=C(C#N)C1c1ccc(OC)cc1 (stereo not given)	0	-18	6	11	6	/	/
O=C(CN1C(=O)C2CC=CCC2C1=O)NCC1COc2ccccc2O1 (stereo not given)	0	-6	3	85*	-3	-19	6
Cc1ccccc1C1CC(c2cccs2)Nc2nnnn21 (stereo not given)	-1	-10	3	6	0	/	/

Screens deposited in PubChem BioAssay by several laboratories.
